Converted amounts (≈) assume the structure as drawn.
How the values were obtained:
[1] = Association constant to Ac2-L-Lys-D-Ala-D-Ala determined at pH 9; Value ranges from 5E4-7.5E4
[2] = tested on: Bacteroides fragilis; assay: Minimum inhibitory concentration of compound was determined against Bacteroides fragilis L 1236; type: functional
Outline: (§1)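 Microbroth dilution MIC (µg/mL) in Wilkins-Chalgren broth, final inoculum 10^5 cfu/mL, incubated 48 h in an anaerobic chamber.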

[3] = tested on: Bacteroides fragilis; assay: Minimum inhibitory concentration of compound was determined against Bacteroides fragilis L 1010; type: functional; outline: as §1
[4] = tested on: Bacteroides fragilis; assay: Minimum inhibitory concentration of compound was determined against Bacteroides fragilis L 1011; type: functional; outline: as §1
[5] = tested on: Escherichia coli; assay: Efficacy of compound administered intravenously against Escherichia coli L 47 Septicemia in mouse; type: functional; details: iv
Outline: (§2)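 Mouse septicemia from intraperitoneal injection of about 10^4 cells of E. coli L 47, about 100 times the 50% lethal dose. Groups of five to eight mice each got a single dose immediately after infection, by the route stated in the line. ED50 in mg/kg was calculated from percent survivors at each dose on day 7 (Spearman-Kärber).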

[6] = tested on: Escherichia coli; assay: Efficacy of compound administered subcutaneously against Escherichia coli L 47 Septicemia in mouse; type: functional; details: sc; outline: as §2
[7] = tested on: Enterobacter cloacae; assay: Minimum inhibitory concentration of compound was determined against Enterobacter cloacae L 1485; type: functional
Outline: (§3)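 MIC (µg/mL) by microbroth dilution in Iso-Sensitest broth; final inoculum 10^4 cfu/mL; 24 h at 37 °C in air.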

[8] = tested on: Enterobacter cloacae; assay: Minimum inhibitory concentration of compound was determined against Enterobacter cloacae L 1504; type: functional; outline: as §3
[9] = tested on: Enterococcus faecalis; assay: Minimum inhibitory concentration against Enterococcus faecalis ATCC 7080; type: functional
Outline: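 Microbroth dilution MIC (µg/mL), final inoculum 10^4 cfu/mL, incubated 24 h at 37 °C in air.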

[10] = tested on: Escherichia coli; assay: Minimum inhibitory concentration of compound was determined against Escherichia coli L 1153; type: functional; outline: as §3
[11] = tested on: Escherichia coli; assay: Minimum inhibitory concentration of compound was determined against Escherichia coli L 1347; type: functional; outline: as §3
[12] = tested on: Escherichia coli; assay: Minimum inhibitory concentration of compound was determined against Escherichia coli L 1484; type: functional; outline: as §3
[13] = tested on: Escherichia coli; assay: Minimum inhibitory concentration of compound was determined against Escherichia coli L 1513; type: functional; outline: as §3
[14] = tested on: Escherichia coli; assay: Minimum inhibitory concentration of compound was determined against Escherichia coli L 1536; type: functional; outline: as §3
[15] = tested on: Escherichia coli; assay: Minimum inhibitory concentration of compound was determined against Escherichia coli L 1572; type: functional; outline: as §3
[16] = tested on: Escherichia coli; assay: Minimum inhibitory concentration against Escherichia coli L 47; type: functional; outline: as §3
[17] = tested on: Klebsiella pneumoniae; assay: Minimum inhibitory concentration of compound was determined against Klebsiella pneumoniae L 1481; type: functional; outline: as §3
[18] = tested on: Klebsiella pneumoniae; assay: Minimum inhibitory concentration of compound was determined against Klebsiella pneumoniae L 1499; type: functional; outline: as §3
[19] = organism: Mus musculus; assay: Number of mouse survivors to that of treated with compound; 6 out of 8 survived; type: functional
[20] = tested on: Proteus mirabilis; assay: Minimum inhibitory concentration of compound was determined against Proteus mirabilis L 1157; type: functional; outline: as §3
[21] = tested on: Proteus mirabilis; assay: Minimum inhibitory concentration of compound was determined against Proteus mirabilis L 1356; type: functional; outline: as §3
[22] = tested on: Proteus vulgaris; assay: Minimum inhibitory concentration against Proteus vulgaris ATCC 881; type: functional; outline: as §3
[23] = tested on: Proteus vulgaris; assay: Minimum inhibitory concentration of compound was determined against Proteus vulgaris L 1539; type: functional; outline: as §3
[24] = tested on: Pseudomonas aeruginosa; assay: Minimum inhibitory concentration of compound was determined against Pseudomonas aeruginosa L 1348; type: functional; outline: as §3
[25] = tested on: Pseudomonas aeruginosa; assay: Minimum inhibitory concentration against Pseudomonas aeruginosa ATCC 10145; type: functional; outline: as §3
[26] = tested on: Pseudomonas aeruginosa; assay: Minimum inhibitory concentration of compound was determined against Pseudomonas aeruginosa L 1138; type: functional; outline: as §3
[27] = tested on: Pseudomonas aeruginosa; assay: Minimum inhibitory concentration of compound was determined against Pseudomonas aeruginosa L 1533; type: functional; outline: as §3
[28] = tested on: Staphylococcus aureus; assay: Minimum inhibitory concentration against Staphylococcus aureus L 165; type: functional; outline: as §3
[29] = tested on: Serratia marcescens; assay: Minimum inhibitory concentration of compound was determined against Serratia marcescens L 1506; type: functional; outline: as §3
[30] = tested on: Salmonella typhimurium; assay: Minimum inhibitory concentration of compound was determined against Salmonella Typhimurium L 35; type: functional, Salmonella enterica subsp. enterica serovar Typhimurium; details: Salmonella enterica; outline: as §3
[31] = tested on: Streptococcus pyogenes; assay: Efficacy of compound administered subcutaneously against Streptococcus pyogenes L 49 Septicemia in mouse; type: functional; details: sc
Outline: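 Mice were infected intraperitoneally with about 10^5 Strep. pyogenes L 49 cells, about 100 times the 50% lethal dose. Groups of 5–8 mice were treated once right after challenge, by the route stated in the line. ED50 (mg/kg) was derived from percentage survival at each dose on day 7 (Spearman-Kärber).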

[32] = tested on: Shigella sonnei; assay: Minimum inhibitory concentration of compound was determined against Shigella sonnei L 363; type: functional; outline: as §3
[33] = tested on: Streptococcus pyogenes; assay: Minimum inhibitory concentration of compound was determined against Streptococcus pyogenes L 49 in mouse; type: functional
[34] = tested on: Shigella dysenteriae; assay: Minimum inhibitory concentration of compound was determined against Shigella dysentariae L155; type: functional
[35] = tested on: Staphylococcus epidermidis; assay: Minimum inhibitory concentration against Staphylococcus epidermidis ATCC 12228; type: functional; outline: as §3
[36] = tested on: Serratia marcescens; assay: Minimum inhibitory concentration of compound was determined against Serratia marcescens L 1488; type: functional; outline: as §3
[37] = tested on: Streptococcus pneumoniae; assay: Minimum inhibitory concentration against Streptococcus pneumoniae L 44; type: functional
Outline: (§4)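 MIC (µg/mL) by microbroth dilution in Todd-Hewitt broth, final inoculum 10^4 cfu/mL, incubated 24 h at 37 °C in air.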

[38] = tested on: Staphylococcus haemolyticus; assay: Minimum inhibitory concentration against Staphylococcus haemolyticus L 602; type: functional; outline: as §3
[39] = tested on: Streptococcus pyogenes; assay: Minimum inhibitory concentration against Streptococcus pyogenes L 49; type: functional; outline: as §4
[40] = tested on: Pseudomonas aeruginosa; assay: Minimum inhibitory concentration of compound was determined against Pseudomonas aeruginosa L 1498; type: functional; outline: as §3
[41] = tested on: Escherichia coli; assay: Efficacy of compound administered intravenously against Escherichia coli L47 Septicemia in mouse; type: functional; details: iv; outline: as §2
[42] = tested on: Escherichia coli; assay: Efficacy of compound administered subcutaneously against Escherichia coli L47 Septicemia in mouse; type: functional; details: sc; outline: as §2
[43] = organism: Mus musculus; assay: Number of survivors mouse to that of treated with compound; 7 out of 8 survived; type: functional
[44] = Association constant determined at pH 9; Value ranges from 5E4-7.5E4; type: ADME

NCCCNCCCNCCCNC(=O)[C@H]1NC(=O)[C@H]2NC(=O)[C@H](NC(=O)[C@@H]3NC(=O)[C@H]4NC(=O)[C@@H](Cc5ccc(c(Cl)c5)Oc5cc3cc(c5O)Oc3ccc(cc3Cl)[C@H]2O)NC(=O)[C@H](N)c2ccc(O)c(c2)Oc2cc(O)cc4c2)c2ccc(O)c(c2)-c2c(O)cc(O)cc21
Ka [1]: 75000 M⁻¹ | MIC [2]: 128 µg/mL (≈ 93.5 µM) | MIC [3]: 16 µg/mL (≈ 11.7 µM) | MIC [4]: 32 µg/mL (≈ 23.4 µM) | ED50 [5]: < 40 mg/kg | ED50 [6]: > 200 mg/kg | MIC [7]: 4 µg/mL (≈ 2.92 µM) | MIC [8]: 8 µg/mL (≈ 5.84 µM) | MIC [9]: 0.25 µg/mL (≈ 0.183 µM) | MIC [10]: 1 µg/mL (≈ 0.73 µM) | MIC [11]: 4 µg/mL (≈ 2.92 µM) | MIC [12]: 2 µg/mL (≈ 1.46 µM) | MIC [13]: 2 µg/mL (≈ 1.46 µM) | MIC [14]: 2 µg/mL (≈ 1.46 µM) | MIC [15]: 2 µg/mL (≈ 1.46 µM) | MIC [16]: 0.5 µg/mL (≈ 0.365 µM) | MIC [17]: 4 µg/mL (≈ 2.92 µM) | MIC [18]: 8 µg/mL (≈ 5.84 µM) | Survivors [19]: 6 | MIC [20]: 128 µg/mL (≈ 93.5 µM) | MIC [21]: 32 µg/mL (≈ 23.4 µM) | MIC [22]: 64 µg/mL (≈ 46.7 µM) | MIC [23]: 32 µg/mL (≈ 23.4 µM) | MIC [24]: 4 µg/mL (≈ 2.92 µM) | MIC [25]: 2 µg/mL (≈ 1.46 µM) | MIC [26]: 32 µg/mL (≈ 23.4 µM) | MIC [27]: 64 µg/mL (≈ 46.7 µM) | MIC [28]: 0.063 µg/mL (≈ 0.046 µM) | MIC [29]: 8 µg/mL (≈ 5.84 µM) | MIC [30]: 4 µg/mL (≈ 2.92 µM) | ED50 [31]: 0.72 mg/kg | MIC [32]: 2 µg/mL (≈ 1.46 µM) | MIC [33]: 0.06 µg/mL (≈ 0.0438 µM) | MIC [34]: 1 µg/mL (≈ 0.73 µM) | MIC [35]: 0.016 µg/mL (≈ 0.0117 µM) | MIC [36]: 8 µg/mL (≈ 5.84 µM) | MIC [37]: 0.125 µg/mL (≈ 0.0913 µM) | MIC [38]: 0.063 µg/mL (≈ 0.046 µM) | MIC [39]: 0.063 µg/mL (≈ 0.046 µM) | MIC [40]: 64 µg/mL (≈ 46.7 µM)

NCCCN(CCCN)CCCNC(=O)[C@H]1NC(=O)[C@H]2NC(=O)[C@H](NC(=O)[C@@H]3NC(=O)[C@H]4NC(=O)[C@@H](Cc5ccc(c(Cl)c5)Oc5cc3cc(c5O)Oc3ccc(cc3Cl)[C@H]2O)NC(=O)[C@H](N)c2ccc(O)c(c2)Oc2cc(O)cc4c2)c2ccc(O)c(c2)-c2c(O)cc(O)cc21
ED50 [41]: < 40 mg/kg | ED50 [42]: 40 mg/kg | MIC [9]: 0.125 µg/mL (≈ 0.0913 µM) | MIC [16]: 1 µg/mL (≈ 0.73 µM) | Survivors [43]: 7 | MIC [22]: 128 µg/mL (≈ 93.5 µM) | MIC [25]: 8 µg/mL (≈ 5.84 µM) | MIC [28]: 0.125 µg/mL (≈ 0.0913 µM) | ED50 [31]: 0.72 mg/kg | MIC [33]: 0.06 µg/mL (≈ 0.0438 µM) | MIC [35]: 0.008 µg/mL (≈ 0.00584 µM) | MIC [37]: 0.125 µg/mL (≈ 0.0913 µM) | MIC [38]: 0.063 µg/mL (≈ 0.046 µM) | MIC [39]: 0.063 µg/mL (≈ 0.046 µM)

NCCCNCCCNC(=O)[C@H]1NC(=O)[C@H]2NC(=O)[C@H](NC(=O)[C@@H]3NC(=O)[C@H]4NC(=O)[C@@H](Cc5ccc(c(Cl)c5)Oc5cc3cc(c5O)Oc3ccc(cc3Cl)[C@H]2O)NC(=O)[C@H](N)c2ccc(O)c(c2)Oc2cc(O)cc4c2)c2ccc(O)c(c2)-c2c(O)cc(O)cc21
Ka [44]: 50000 M⁻¹ | MIC [9]: 0.125 µg/mL (≈ 0.0953 µM) | MIC [16]: 1 µg/mL (≈ 0.762 µM) | MIC [22]: 32 µg/mL (≈ 24.4 µM) | MIC [25]: 8 µg/mL (≈ 6.1 µM) | MIC [28]: 0.063 µg/mL (≈ 0.048 µM) | ED50 [31]: 1.65 mg/kg | MIC [33]: 0.13 µg/mL (≈ 0.0991 µM) | MIC [35]: 0.032 µg/mL (≈ 0.0244 µM) | MIC [37]: 0.125 µg/mL (≈ 0.0953 µM) | MIC [38]: 0.125 µg/mL (≈ 0.0953 µM) | MIC [39]: 0.063 µg/mL (≈ 0.048 µM)

From ChEMBL document CHEMBL1125337, “Synthesis and antibacterial activity of a series of basic amides of teicoplanin and deglucoteicoplanin with polyamines” (J Med Chem, 1992)
